Assay results published in ChEMBL document CHEMBL1152452, “Modifications incorporated in CpG motifs of oligodeoxynucleotides lead to antagonist activity of toll-like receptors 7 and 9” (2009).
Activity calls are given as the source filed them. The calls are words filed in the database; no cut-off is given here.

Legend:
[1] = target: T1, Toll-like receptor 9 (Mus musculus) (UniProt Q9EQU3); assay: Activation of mouse TLR9 expressed in HEK293 cells assessed as NF-kappaB level at 0.1 ug/mL after 18 hrs by reporter gene assay; assay type: cell-based
T1 sequence (whole entry): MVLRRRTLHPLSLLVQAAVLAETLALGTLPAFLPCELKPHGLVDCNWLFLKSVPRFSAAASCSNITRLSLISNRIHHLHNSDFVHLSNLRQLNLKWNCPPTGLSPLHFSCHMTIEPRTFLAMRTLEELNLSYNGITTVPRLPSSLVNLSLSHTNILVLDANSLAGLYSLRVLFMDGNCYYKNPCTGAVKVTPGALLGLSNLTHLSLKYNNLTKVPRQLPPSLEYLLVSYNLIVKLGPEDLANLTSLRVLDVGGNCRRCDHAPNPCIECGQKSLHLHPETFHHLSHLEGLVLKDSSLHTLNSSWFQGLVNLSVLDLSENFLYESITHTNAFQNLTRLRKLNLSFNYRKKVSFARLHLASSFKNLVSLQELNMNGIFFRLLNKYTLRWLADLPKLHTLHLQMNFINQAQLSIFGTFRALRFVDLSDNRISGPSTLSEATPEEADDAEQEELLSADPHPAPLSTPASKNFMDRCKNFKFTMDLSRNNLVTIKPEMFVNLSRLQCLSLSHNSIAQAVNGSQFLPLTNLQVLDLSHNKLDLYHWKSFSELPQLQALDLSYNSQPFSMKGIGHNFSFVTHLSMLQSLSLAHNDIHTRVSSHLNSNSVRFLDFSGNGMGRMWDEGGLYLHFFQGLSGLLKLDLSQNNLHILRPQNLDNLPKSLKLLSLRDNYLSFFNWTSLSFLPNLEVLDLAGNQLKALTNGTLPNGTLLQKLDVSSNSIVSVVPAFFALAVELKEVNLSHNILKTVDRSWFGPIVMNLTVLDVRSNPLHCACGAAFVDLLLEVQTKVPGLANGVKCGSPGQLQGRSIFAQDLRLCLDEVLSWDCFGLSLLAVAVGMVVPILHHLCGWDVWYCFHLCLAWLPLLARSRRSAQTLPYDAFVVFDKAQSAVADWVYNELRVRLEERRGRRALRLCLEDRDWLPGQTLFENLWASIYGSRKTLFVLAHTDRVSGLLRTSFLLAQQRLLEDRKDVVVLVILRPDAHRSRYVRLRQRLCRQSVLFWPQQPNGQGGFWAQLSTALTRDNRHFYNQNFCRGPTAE
How it was run: (§1)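 HEK293 cells stably expressing mouse TLR9 were transiently transfected with a SEAP reporter for 6 h, then stimulated with ODN at 0.1, 0.3 or 1 μg/mL for 18 h. Reporter expression is given as fold change in NF-κB activity over medium. Representative of two independent experiments.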

[2] = target: T1, Toll-like receptor 9 (Mus musculus); assay: Activation of mouse TLR9 expressed in HEK293 cells assessed as NF-kappaB level at 0.3 ug/mL after 18 hrs by reporter gene assay; assay type: cell-based; how it was run: as §1
J774 = assay: Activation of NF-kappaB in mouse J774 cells at 2.5 ug/ml after 1 hr by EMSA; assay type: cell-based
How it was run: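 Murine J774 macrophages in DMEM with 10% FBS and antibiotics, plated at 5×10^6 cells/well. ODNs were given alone or together for 1 h. For inhibition, the agonist ODN at 0.5 μg/mL was co-incubated with the modified ODN at 2.5 μg/mL. Nuclear extracts were resolved by EMSA on native polyacrylamide gels and read by autoradiography.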

Splenocyte [3] = assay: Inhibition of 5'-CTATCTGACGTTCTCTGT-3'-induced IL12 secretion in C57BL/6 mouse splenocytes at 4 ug/ml after 24 hrs by sandwich ELISA; assay type: functional, cell-based
How it was run: (§2)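 Splenocytes from 5–8-week C57BL/6 mice, 5 × 10^6 cells/mL in RPMI complete medium, were co-incubated with the TLR9 agonist ODN (1 µg/mL) plus test ODN at 1 or 4 µg/mL, or over a concentration series, at 37 °C for 24 h. Supernatant IL-12 or IL-6 was measured by sandwich ELISA. Runs were done in duplicate, with three independent experiments.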

Splenocyte [4] = assay: Inhibition of 5'-CTATCTGACGTTCTCTGT-3'-induced IL6 secretion in C57BL/6 mouse splenocytes at 4 ug/ml after 24 hrs by sandwich ELISA; assay type: functional, cell-based; how it was run: as §2
Mus musculus [5] = assay: Immunostimulatory activity in C57BL/6 mouse assessed as induction of MIP-1alpha level in serum at 2 mg/kg, sc after 2 hrs by Luminex multiplex assay; assay type: functional, organism-based; parameters: dose 2 mg/kg
How it was run: (§3)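 Female C57BL/6 mice, 5–6 weeks old, n = 3, received a single 2 mg/kg subcutaneous ODN injection in the right flank. Blood was taken by retro-orbital bleeding 2 h later. Naive mice served as baseline. Representative of three experiments.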

Mus musculus [6] = assay: Immunostimulatory activity in C57BL/6 mouse assessed as induction of MCP1 level in serum at 2 mg/kg, sc after 2 hrs by Luminex multiplex assay; assay type: functional, organism-based; parameters: dose 2 mg/kg; how it was run: as §3
Mus musculus [7] = assay: Immunostimulatory activity in C57BL/6 mouse assessed as induction of KC level in serum at 2 mg/kg, sc after 2 hrs by Luminex multiplex assay; assay type: functional, organism-based; parameters: dose 2 mg/kg; how it was run: as §3
Mus musculus [8] = assay: Immunostimulatory activity in C57BL/6 mouse assessed as inhibition of 5'-CTATCTGACGTTCTCTGT-3'-induced TNFalpha production in serum at 2 mg/kg, sc administered 24 hrs prior to 5'-CTATCTGACGTTCTCTGT-3' challenge measured after 2 hrs by Luminex multiplex assay; assay type: functional, organism-based; parameters: dose 2 mg/kg
How it was run: (§4)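 C57BL/6 mice received 2 mg/kg ODN sc in one flank. After 24 h, the TLR9 agonist ODN was given at 0.5 mg/kg sc in the opposite flank. Blood was drawn 2 h later and serum cytokines/chemokines were quantified by Luminex multiplex assay. Percent inhibition was taken against the agonist alone. Representative of three experiments.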

Mus musculus [9] = assay: Immunostimulatory activity in C57BL/6 mouse assessed as inhibition of 5'-CTATCTGACGTTCTCTGT-3'-induced IL10 production in serum at 2 mg/kg, sc administered 24 hrs prior to 5'-CTATCTGACGTTCTCTGT-3' challenge measured after 2 hrs by Luminex multiplex assay; assay type: functional, organism-based; parameters: dose 2 mg/kg; how it was run: as §4
Mus musculus [10] = assay: Immunostimulatory activity in C57BL/6 mouse assessed as inhibition of 5'-CTATCTGACGTTCTCTGT-3'-induced KC production in serum at 2 mg/kg, sc administered 24 hrs prior to 5'-CTATCTGACGTTCTCTGT-3' challenge measured after 2 hrs by Luminex multiplex assay; assay type: functional, organism-based; parameters: dose 2 mg/kg; how it was run: as §4
Mus musculus [11] = assay: Immunostimulatory activity in C57BL/6 mouse assessed as inhibition of 5'-CTATCTGACGTTCTCTGT-3'-induced IL12 production in serum at 2 mg/kg, sc administered 24 hrs prior to 5'-CTATCTGACGTTCTCTGT-3' challenge measured after 2 hrs by sandwich ELISA; assay type: functional; details: C57BL/6, sc, route subcutaneous
How it was run: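 C57BL/6 mice were pretreated sc in the right flank with 2, 5 or 10 mg/kg ODN. After 24 h, the TLR9 agonist ODN was given at 0.5 mg/kg sc in the left flank. Serum IL-12 was measured by ELISA 2 h later. Representative of two experiments.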

Structure (SMILES) | Activity [1] | Activity [2] | Activity (J774) | Activity (Splenocyte [3]) | Activity (Splenocyte [4]) | Activity (Mus musculus [5]) | Activity (Mus musculus [6]) | Activity (Mus musculus [7]) | Activity (Mus musculus [8]) | Activity (Mus musculus [9]) | Activity (Mus musculus [10]) | inhibition in vivo at 2 mg/kg (Mus musculus [11])
CO[C@@H]1[C@H](OP(=O)(S)OC[C@H]2O[C@@H](n3cnc4c(=O)[nH]c(N)nc43)C[C@@H]2OP(=O)(S)OC[C@H]2O[C@@H](n3cc(C)c(=O)[nH]c3=O)C[C@@H]2OP(=O)(S)OC[C@H]2O[C@@H](n3cc(C)c(=O)[nH]c3=O)C[C@@H]2OP(=O)(S)OC[C@H]2O[C@@H](n3ccc(N)nc3=O)C[C@@H]2OP(=O)(S)OC[C@H]2O[C@@H](n3cc(C)c(=O)[nH]c3=O)C[C@@H]2OP(=O)(S)OC[C@H]2O[C@@H](n3ccc(N)nc3=O)C[C@@H]2OP(=O)(S)OC[C@H]2O[C@@H](n3cc(C)c(=O)[nH]c3=O)C[C@@H]2OP(=O)(S)OC[C@H]2O[C@@H](n3cnc4c(=O)[nH]c(N)nc43)C[C@@H]2OP(=O)(S)OC[C@H]2O[C@@H](n3cc(C)c(=O)[nH]c3=O)C[C@@H]2O)[C@@H](COP(=O)(S)O[C@H]2C[C@H](n3cnc4c(N)ncnc43)O[C@@H]2COP(=O)(S)O[C@H]2C[C@H](n3cnc4c(=O)[nH]c(N)nc43)O[C@@H]2COP(=O)(S)O[C@H]2C[C@H](n3cc(C)c(=O)[nH]c3=O)O[C@@H]2COP(=O)(S)O[C@H]2C[C@H](n3ccc(N)nc3=O)O[C@@H]2COP(=O)(S)O[C@H]2C[C@H](n3cc(C)c(=O)[nH]c3=O)O[C@@H]2COP(=O)(S)O[C@H]2C[C@H](n3cnc4c(N)ncnc43)O[C@@H]2COP(=O)(S)O[C@H]2C[C@H](n3cc(C)c(=O)[nH]c3=O)O[C@@H]2COP(=O)(S)O[C@H]2C[C@H](n3ccc(N)nc3=O)O[C@@H]2CO)O[C@H]1n1ccc(N)nc1=O (some centres undefined) | inactive | inactive | inactive | Active | Active | inactive | inactive | inactive | Active | Active | Active | 50%
CO[C@@H]1[C@H](OP(=O)(S)OC[C@H]2O[C@@H](n3cc(C)c(=O)[nH]c3=O)C[C@@H]2OP(=O)(S)OC[C@H]2O[C@@H](n3cc(C)c(=O)[nH]c3=O)C[C@@H]2OP(=O)(S)OC[C@H]2O[C@@H](n3ccc(N)nc3=O)C[C@@H]2OP(=O)(S)OC[C@H]2O[C@@H](n3cc(C)c(=O)[nH]c3=O)C[C@@H]2OP(=O)(S)OC[C@H]2O[C@@H](n3ccc(N)nc3=O)C[C@@H]2OP(=O)(S)OC[C@H]2O[C@@H](n3cc(C)c(=O)[nH]c3=O)C[C@@H]2OP(=O)(S)OC[C@H]2O[C@@H](n3cnc4c(=O)[nH]c(N)nc43)C[C@@H]2OP(=O)(S)OC[C@H]2O[C@@H](n3cc(C)c(=O)[nH]c3=O)C[C@@H]2O)[C@@H](COP(=O)(S)O[C@H]2C[C@H](n3ccc(N)nc3=O)O[C@@H]2COP(=O)(S)O[C@H]2C[C@H](n3cnc4c(N)ncnc43)O[C@@H]2COP(=O)(S)O[C@H]2C[C@H](n3cnc4c(=O)[nH]c(N)nc43)O[C@@H]2COP(=O)(S)O[C@H]2C[C@H](n3cc(C)c(=O)[nH]c3=O)O[C@@H]2COP(=O)(S)O[C@H]2C[C@H](n3ccc(N)nc3=O)O[C@@H]2COP(=O)(S)O[C@H]2C[C@H](n3cc(C)c(=O)[nH]c3=O)O[C@@H]2COP(=O)(S)O[C@H]2C[C@H](n3cnc4c(N)ncnc43)O[C@@H]2COP(=O)(S)O[C@H]2C[C@H](n3cc(C)c(=O)[nH]c3=O)O[C@@H]2COP(=O)(S)O[C@H]2C[C@H](n3ccc(N)nc3=O)O[C@@H]2CO)O[C@H]1n1cnc2c(=O)[nH]c(N)nc21 (some centres undefined) | inactive | inactive | inactive | Active | Active | inactive | inactive | inactive | Active | Active | Active | 50%
